From PubChem BioAssay
Calls of active or inactive are those of the source.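 The calls were made as follows, unless noted: active = viability at or below 10% of carrier control in both of two separate runs; inconclusive = viability at or below 10% in only one of the two runs; inactive = the rest.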

Experiments:
[1] = reducers of endogenous Her2 protein level, primary screen, SKBR3 breast tumor cells, AlphaScreen, ATP viability (AID 461;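 active = Her2 level under about 52% in both replicate screens, with viability over 70% of control, limit read from the data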;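 as to Her2 level: lower value means less Her2 protein in the cells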;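 as to viability: percent of carrier control wells set as 100% viability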); details: 18-24 h, measured here: SKBR3 viability, ATP luminescence, at 10 µM
[2] = biological target: Receptor tyrosine-protein kinase erbB-2 (Homo sapiens) (UniProt P04626); assay: as above; details: 18-24 h, at 10 µM, stronger effect = lower value
[3] = SK-BR-3 cell growth inhibitors, pilot screen, 24 h, human (AID 572); details: SK-BR-3 viability, CellTiter-Glo luminescence, at 10 µM, stronger effect = lower value;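 also: compound exposure lasted between 18 and 24 h rather than exactly 24 h; 100% = carrier-treated control wells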
[4] = HUVEC growth inhibition – cell-based, human, primary screen (AID 575;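 active = viability at or below 30% in both replicate assays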;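 also: 100% = median of untreated cell wells with 0.1% DMSO on each plate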); details: HUVEC proliferation, CellTiter-Glo luminescence, 72 h; at 10 µM; stronger effect = lower value
Outline: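 material = primary HUVEC, no more than 12 passages | input = 1250 cells per well | controls = vehicle and MePR control wells | measured by = CTG luminescence | times = 72 h compound incubation | format = collagen-coated 384-well format | read-out = % viability vs DMSO wells | doses = single 10 µM dose, 0.1% DMSO, from 5x medium stock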

[5] = growth inhibitors of H69AR lung tumor, primary screen, human, duplicate replicates (AID 580;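 active = viability at or under a set limit in both replicates, limit being median viability minus 3 SD, cut at about 48% in these data, passing the limit was not always enough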;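 also: 100% = mean luminescence of untreated wells and 0% = no signal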); details: H69AR lung tumor cells viability, ATP luminescence, 72 h; at 10 µM; stronger effect = lower value
[6] = reversal of MRP1-mediated doxorubicin resistance, pilot screen, H69AR cells, doxorubicin co-treatment (AID 601;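 active = viability loss from added drug above about 55%, and viability with drug at most 40%, in both replicates, limit read from the data, passing the limit was not always enough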); details: CellTiter-Glo, 72 h, at 10 µM; for differential viability (reversal): stronger effect = higher value
[7] = 384-well plate pilot, post-Golgi transport modulator project, inhibition of yeast transport mutant growth (AID 636; in the data active = inhibition above about 31%); details: absorbance 615 nm, about 18 h, stronger effect = higher value
[8] = growth suppression of yeast trafficking mutant, preliminary HTS, modulators of trafficking downstream of Golgi apparatus project, 1536-format plate, OD 615 nm (AID 637; in the data active = inhibition above about 30%); details: yeast transport mutant growth, absorbance 615 nm, 18 h; stronger effect = higher value
[9] = H69AR cells + 2 uM doxorubicin, measured here: viability with 2 uM doxorubicin, stronger effect = lower value
[10] = H69AR cells, compound alone cytotoxicity

Receptor tyrosine-protein kinase erbB-2 (Homo sapiens), sequence (P04626 whole entry, looked up): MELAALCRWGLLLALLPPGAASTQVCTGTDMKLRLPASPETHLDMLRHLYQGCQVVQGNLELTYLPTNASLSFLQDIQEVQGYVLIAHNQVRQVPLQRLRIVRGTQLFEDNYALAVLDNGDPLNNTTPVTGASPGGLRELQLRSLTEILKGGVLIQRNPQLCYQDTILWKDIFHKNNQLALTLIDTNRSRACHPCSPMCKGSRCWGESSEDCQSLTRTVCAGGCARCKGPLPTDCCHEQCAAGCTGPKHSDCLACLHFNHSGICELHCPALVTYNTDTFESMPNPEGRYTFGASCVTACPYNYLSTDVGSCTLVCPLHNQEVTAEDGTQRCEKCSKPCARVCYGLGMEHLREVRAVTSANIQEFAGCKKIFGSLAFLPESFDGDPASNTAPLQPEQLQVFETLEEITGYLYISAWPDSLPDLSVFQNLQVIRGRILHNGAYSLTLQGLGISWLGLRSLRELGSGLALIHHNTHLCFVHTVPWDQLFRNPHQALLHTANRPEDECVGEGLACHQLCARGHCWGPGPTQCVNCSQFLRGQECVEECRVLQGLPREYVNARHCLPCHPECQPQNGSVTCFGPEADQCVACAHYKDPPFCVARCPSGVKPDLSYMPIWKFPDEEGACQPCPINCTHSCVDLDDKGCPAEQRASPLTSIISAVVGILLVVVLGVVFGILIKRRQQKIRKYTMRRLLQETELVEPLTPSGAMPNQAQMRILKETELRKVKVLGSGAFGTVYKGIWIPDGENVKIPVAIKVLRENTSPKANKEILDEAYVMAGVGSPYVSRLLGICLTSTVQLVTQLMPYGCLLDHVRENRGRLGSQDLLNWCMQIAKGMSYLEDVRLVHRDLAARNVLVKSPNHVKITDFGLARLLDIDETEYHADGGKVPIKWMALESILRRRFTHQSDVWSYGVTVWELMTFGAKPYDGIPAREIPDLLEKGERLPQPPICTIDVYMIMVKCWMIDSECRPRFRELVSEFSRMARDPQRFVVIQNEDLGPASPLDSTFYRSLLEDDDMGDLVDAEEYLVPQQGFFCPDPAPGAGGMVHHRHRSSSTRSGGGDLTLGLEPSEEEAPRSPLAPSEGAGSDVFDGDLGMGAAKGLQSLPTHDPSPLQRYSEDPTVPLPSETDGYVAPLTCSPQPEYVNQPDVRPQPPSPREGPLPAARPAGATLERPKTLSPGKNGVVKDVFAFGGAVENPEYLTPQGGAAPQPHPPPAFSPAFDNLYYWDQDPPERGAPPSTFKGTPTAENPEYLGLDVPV

Compound | viability [1] [%] | Her2 level [2] | viability [3] | viability [4] | viability [5] | differential viability (reversal) ([6]; H69AR cells + 2 uM doxorubicin) | viability [6, 9] [%] | viability [6, 10] [%] | inhibition [7] | inhibition [8]
CCOC(=O)c1[nH]cc(-c2ccccc2)c1N1CCOCC1 | 92.5 | 89.5% (inactive) | 92.5% (inactive) | 98% (inactive) | 94.7% (inactive) | 9.26% (inactive) | 85.5 | 94.7 | -2.5% (inactive) | 0.55% (inactive)
COc1ccc(S(=O)(=O)NCC(c2cccnc2)N2CCN(c3ccc(F)cc3)CC2)cc1C (stereo not given) | 91.5 | 80% (inactive) | 91.5% (inactive) | 99.1% (inactive) | 87.4% (inactive) | -0.665% (inactive) | 88.1 | 87.4 | -1.04% (inactive) | -0.98% (inactive)
Cc1cc(OCC(=O)N2CCOCC2)cc2oc(=O)c3ccccc3c12 | 108 | 100% (inactive) | 108% (inactive) | 109% (inactive) | 85.1% (inactive) | -0.74% (inactive) | 85.9 | 85.1 | 0.39% (inactive) | -10.8% (inactive)
O=C(NCc1cccnc1)c1ccccn1 | 102 | 108% (inactive) | 102% (inactive) | 103% (inactive) | 110% (inactive) | 16.2% (inactive) | 93.9 | 110 | -4.8% (inactive) | -3.65% (inactive)
COc1ccccc1OCC(=O)N1CCNC1=O | 90 | 96.5% (inactive) | 90% (inactive) | 84% (inactive) | 102% (inactive) | 12.2% (inactive) | 90 | 102 | -1.73% (inactive) | -0.98% (inactive)
CCOCCCNC(=O)CS(=O)(=O)Cc1nc(-c2cccc(OC)c2)oc1C | 128 | 92% (inactive) | 128% (inactive) | 88.4% (inactive) | 84% (inactive) | -3.73% (inactive) | 87.8 | 84 | -4.81% (inactive) | 5.24% (inactive)
Cc1ccc(Cn2ncc3c(NCCCN4CCOCC4)ncnc32)cc1 | 92.5 | 92.5% (inactive) | 92.5% (inactive) | 96.8% (inactive) | 102% (inactive) | 18.2% (inactive) | 83.6 | 102 | -2.63% (inactive) | 0.32% (inactive)
Cc1cccn2c(=O)c3cc(C(=O)N4CCCc5ccccc54)n(C)c3nc12 | 86.5 | 80% (inactive) | 86.5% (inactive) | 97.2% (inactive) | 90.2% (inactive) | 1.01% (inactive) | 89.2 | 90.2 | -1.89% (inactive) | -5.08% (inactive)
CCn1nc(CC(=O)Nc2nnc(CC(=O)N3CCCCC3)s2)c2ccccc2c1=O | 96 | 102% (inactive) | 96% (inactive) | 84.4% (inactive) | 97.5% (inactive) | 4.77% (inactive) | 92.7 | 97.5 | -0.52% (inactive) | -4.83% (inactive)
CCOC(=O)c1ccc(-c2c(C(=O)OCC)oc3cc(O)c(CC)cc3c2=O)o1 | 96.5 | 88.5% (inactive) | 96.5% (inactive) | 76.6% (inactive) | 83.3% (inactive) | -19.3% (inactive) | 103 | 83.3 | -3.42% (inactive) | 11.6% (inactive)
COc1ccc(N(CC(=O)N2CCN(Cc3ccc4c(c3)OCO4)CC2)S(C)(=O)=O)cc1OC | 106 | 89.5% (inactive) | 106% (inactive) | 108% (inactive) | 96.2% (inactive) | 9.96% (inactive) | 86.2 | 96.2 | -8.67% (inactive) | -2.58% (inactive)
O=C(CN(C(=O)CCNC(=O)c1ccco1)c1ccccc1)NC1CCCC1 | 93 | 112% (inactive) | 93% (inactive) | 103% (inactive) | 93.5% (inactive) | -5.44% (inactive) | 98.9 | 93.5 | 2.53% (inactive) | 33.5% (active)
O=C(Nc1cccnc1)Nc1ccc2c(c1)OCO2 | 102 | 74% (inactive) | 102% (inactive) | 78.1% (inactive) | 82.7% (inactive) | 12.9% (inactive) | 69.8 | 82.7 | -2.24% (inactive) | 6.03% (inactive)
Cc1ccc2c(c1)-c1cc(C)nn1C(c1ccc3c(c1)OCO3)N2 (stereo not given) | 100 | 100% (inactive) | 100% (inactive) | 54% (inactive) | 87.2% (inactive) | -11.2% (inactive) | 98.4 | 87.2 | -2.76% (inactive) | -3.55% (inactive)
